From ChEMBL document CHEMBL5032510, “Identification of Novel Fused Heteroaromatics-Based MALT1 Inhibitors by High-Throughput Screening to Treat B Cell Lymphoma” (J Med Chem, 2021)
Calls of active or inactive are those of the source. The calls are words filed in the database; no cut-off is given here.

Assays:
[1] = Induction of apoptosis in human HBL1 cells assessed as late apoptosis at 10 uM measured after 24 hrs by Annexin V-FITC/ Propidium iodide staining based flow cytometry (reference value: 4.77%); type: functional
[2] = biological target: Nuclear factor NF-kappa-B complex (Homo sapiens) (UniProt Q00653+P19838+Q04206); experiment: Inhibition of NF-kappab signaling in human TMD8 cells assessed as reduction in phosphorylation of IkappaB-alpha at 8 uM preincubated for 30 mins followed by MG-132 addition and measured after 2 hrs by Western blot analysis; type: cell-based; conditions: time 2.5 hrs
Method in brief: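 HBL1, TMD8 and OCI-LY1 cells pretreated 30 min with inhibitor (4 and 8 μM), then given 10 μM proteasome inhibitor MG-132 for 2 h. Lysates (20−75 μg protein) run on SDS-PAGE, blotted to PVDF and probed for RelB, IκBα and phospho-IκBα, with β-actin as loading control; HRP secondary, chemiluminescence detection.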

[3] = Half life in CD-1 mouse at 1 mg/kg, iv by LC-MS/MS analysis; type: ADME, organism-based; conditions: in vivo
Method in brief: (§1)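 Compound formulated in 5% DMSO + 5% Tween-80 in 90% saline and given to male ICR (CD-1) mice (n = 9) at 10 mg/kg po, 1 mg/kg ip or 1 mg/kg iv. Blood was drawn via the jugular vein at set time points and held on ice. Plasma was separated by centrifugation and stored at −80 °C before PK parameters were derived.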

[4] = Oral bioavailability in CD-1 mouse at 10 mg/kg by LC-MS/MS analysis; type: ADME, organism-based; conditions: in vivo
Method in brief: (§2)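 Male ICR (CD-1) mice (n = 9). Compound formulated in 5% DMSO + 5% Tween-80 in 90% saline and dosed 10 mg/kg po, 1 mg/kg ip or 1 mg/kg iv. Blood drawn from the jugular vein at set time points and held on ice. Plasma separated by centrifugation and stored at −80 °C before parameter derivation.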

[5] = test system: TMD8; experiment: Induction of apoptosis in human TMD8 cells assessed as late apoptotic cells at 5 uM measured after 24 hrs by Annexin V-FITC/ Propidium iodide staining based flow cytometry (reference value: 2.19%); type: functional
[6] = Cmax in CD-1 mouse at 1 mg/kg, ip by LC-MS/MS analysis; type: ADME, organism-based; design: route intraperitoneal, dose 1 mg/kg; conditions: in vivo; method in brief: as §1
[7] = test system: OCI-Ly1; experiment: Induction of apoptosis in human OCI-Ly1 cells assessed as early apoptotic cells at 10 uM measured after 24 hrs by Annexin V-FITC/ Propidium iodide staining based flow cytometry (reference value: 1.29%); type: functional
[8] = Intraperitoneal bioavailability in CD-1 mouse at 1 mg/kg by LC-MS/MS analysis; conditions: in vivo, ip
[9] = Induction of apoptosis in human HBL1 cells assessed as dead cells at 10 uM measured after 24 hrs by Annexin V-FITC/ Propidium iodide staining based flow cytometry (reference value: 2.32%); type: functional
[10] = test system: OCI-Ly1; experiment: Induction of apoptosis in human OCI-Ly1 cells assessed as dead cells at 2 uM measured after 24 hrs by Annexin V-FITC/ Propidium iodide staining based flow cytometry (reference value: 0.365%); type: functional
[11] = test system: TMD8; experiment: Induction of apoptosis in human TMD8 cells assessed as dead cells at 2 uM measured after 24 hrs by Annexin V-FITC/ Propidium iodide staining based flow cytometry (reference value: 0%); type: functional
[12] = AUC (0 to t) in CD-1 mouse at 1 mg/kg, ip by LC-MS/MS analysis; type: ADME, organism-based; design: dose 1 mg/kg; conditions: in vivo; method in brief: as §1
[13] = AUC (0 to t) in CD-1 mouse at 10 mg/kg, po by LC-MS/MS analysis; type: ADME, organism-based; design: dose 10 mg/kg; conditions: in vivo; method in brief: as §1
[14] = test system: OCI-Ly1; experiment: Induction of apoptosis in human OCI-Ly1 cells assessed as early apoptotic cells at 5 uM measured after 24 hrs by Annexin V-FITC/ Propidium iodide staining based flow cytometry (reference value: 1.29%); type: functional
[15] = Induction of apoptosis in human HBL1 cells assessed as viable cells at 2 uM measured after 24 hrs by Annexin V-FITC/ Propidium iodide staining based flow cytometry (reference value: 88.1%); type: functional; conditions: read-out: Activity
[16] = test system: OCI-Ly1; experiment: Induction of apoptosis in human OCI-Ly1 cells assessed as early apoptotic cells at 2 uM measured after 24 hrs by Annexin V-FITC/ Propidium iodide staining based flow cytometry (reference value: 1.29%); type: functional
[17] = Induction of apoptosis in human HBL1 cells assessed as early apoptotic cells at 2 uM measured after 24 hrs by Annexin V-FITC/ Propidium iodide staining based flow cytometry (reference value: 4.85%); type: functional
[18] = Induction of apoptosis in human HBL1 cells assessed as dead cells at 2 uM measured after 24 hrs by Annexin V-FITC/ Propidium iodide staining based flow cytometry (reference value: 2.32%); type: functional
[19] = Toxicity in NCG mouse xenografted with human TMD8 cells assessed as emaciation at 30 mg/kg/day, ip measured for 13 days; conditions: in vivo, 312 h
[20] = Induction of apoptosis in human HBL1 cells assessed as early apoptotic cells at 10 uM measured after 24 hrs by Annexin V-FITC/ Propidium iodide staining based flow cytometry (reference value: 4.85%); type: functional
[21] = Half life in CD-1 mouse at 1 mg/kg, ip by LC-MS/MS analysis; type: ADME, organism-based; conditions: in vivo; method in brief: as §1
[22] = test system: OCI-Ly1; experiment: Antiproliferative activity against human OCI-Ly1 cells assessed as inhibition of cell growth incubated for 72 hrs by Celltiter-Glo luminescent assay; type: functional
Method in brief: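 Exponentially growing cells were seeded at 1 × 10⁴ per 100 μL. HBL-1 and TMD8 were kept in RPMI with 10% FBS, 2 mM glutamine and 10 mM HEPES; OCI-LY1 in Iscove's medium with 20% FBS; all at 37 °C and 5% CO2. Cells were exposed to DMSO or 2-fold serial dilutions from 100 μM for 72 h, in triplicate on one plate. CellTiter-Glo luminescence was read after 1 h. Growth inhibition was calculated against control, accounting for initial cell number, and GI50 was fitted.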

[23] = Induction of apoptosis in human HBL1 cells assessed as viable cells at 10 uM measured after 24 hrs by Annexin V-FITC/ Propidium iodide staining based flow cytometry (reference value: 88.1%); type: functional; conditions: read-out: Activity
[24] = test system: OCI-Ly1; experiment: Induction of apoptosis in human OCI-Ly1 cells assessed as late apoptotic cells at 2 uM measured after 24 hrs by Annexin V-FITC/ Propidium iodide staining based flow cytometry (reference value: 0.548%); type: functional
[25] = test system: OCI-Ly1; experiment: Induction of apoptosis in human OCI-Ly1 cells assessed as viable cells at 10 uM measured after 24 hrs by Annexin V-FITC/ Propidium iodide staining based flow cytometry (reference value: 97.8%); type: functional; conditions: read-out: Activity
[26] = Toxicity in NCG mouse xenografted with human TMD8 cells assessed as body weight loss at 30 mg/kg/day, ip measured for 13 days; conditions: in vivo, 312 h
[27] = Tmax in CD-1 mouse at 1 mg/kg, ip by LC-MS/MS analysis; type: ADME, organism-based; conditions: in vivo; method in brief: as §2
[28] = test system: OCI-Ly1; experiment: Induction of apoptosis in human OCI-Ly1 cells assessed as viable cells at 5 uM measured after 24 hrs by Annexin V-FITC/ Propidium iodide staining based flow cytometry (reference value: 97.8%); type: functional; conditions: read-out: Activity

Chain of Nuclear factor NF-kappa-B complex (Homo sapiens) (P19838 whole entry, looked up): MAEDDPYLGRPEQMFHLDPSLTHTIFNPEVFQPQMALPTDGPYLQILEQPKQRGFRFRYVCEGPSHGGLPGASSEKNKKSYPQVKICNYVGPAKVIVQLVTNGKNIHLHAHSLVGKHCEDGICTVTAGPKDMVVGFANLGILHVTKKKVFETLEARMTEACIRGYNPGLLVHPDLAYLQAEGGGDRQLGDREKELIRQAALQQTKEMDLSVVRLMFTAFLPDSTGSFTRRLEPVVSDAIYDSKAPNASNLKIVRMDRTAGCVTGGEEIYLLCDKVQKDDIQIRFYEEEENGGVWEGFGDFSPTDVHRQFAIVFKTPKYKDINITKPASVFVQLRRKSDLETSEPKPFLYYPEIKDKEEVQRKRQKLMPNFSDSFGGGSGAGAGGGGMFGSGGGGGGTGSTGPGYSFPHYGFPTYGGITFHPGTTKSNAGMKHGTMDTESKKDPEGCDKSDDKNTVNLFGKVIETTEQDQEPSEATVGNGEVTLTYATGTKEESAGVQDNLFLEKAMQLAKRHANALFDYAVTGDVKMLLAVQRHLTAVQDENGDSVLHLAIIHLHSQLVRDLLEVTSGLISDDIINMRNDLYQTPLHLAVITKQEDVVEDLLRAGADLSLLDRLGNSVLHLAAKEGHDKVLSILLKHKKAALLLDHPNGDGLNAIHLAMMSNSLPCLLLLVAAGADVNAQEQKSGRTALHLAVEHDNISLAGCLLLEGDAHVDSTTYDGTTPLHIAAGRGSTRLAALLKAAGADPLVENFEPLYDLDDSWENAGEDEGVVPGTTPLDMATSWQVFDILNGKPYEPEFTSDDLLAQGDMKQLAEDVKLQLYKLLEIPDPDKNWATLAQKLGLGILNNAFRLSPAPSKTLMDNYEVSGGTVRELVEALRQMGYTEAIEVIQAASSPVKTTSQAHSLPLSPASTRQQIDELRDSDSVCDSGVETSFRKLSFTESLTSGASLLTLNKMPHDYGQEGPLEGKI
Chain of Nuclear factor NF-kappa-B complex (Homo sapiens) (Q00653 whole entry, looked up): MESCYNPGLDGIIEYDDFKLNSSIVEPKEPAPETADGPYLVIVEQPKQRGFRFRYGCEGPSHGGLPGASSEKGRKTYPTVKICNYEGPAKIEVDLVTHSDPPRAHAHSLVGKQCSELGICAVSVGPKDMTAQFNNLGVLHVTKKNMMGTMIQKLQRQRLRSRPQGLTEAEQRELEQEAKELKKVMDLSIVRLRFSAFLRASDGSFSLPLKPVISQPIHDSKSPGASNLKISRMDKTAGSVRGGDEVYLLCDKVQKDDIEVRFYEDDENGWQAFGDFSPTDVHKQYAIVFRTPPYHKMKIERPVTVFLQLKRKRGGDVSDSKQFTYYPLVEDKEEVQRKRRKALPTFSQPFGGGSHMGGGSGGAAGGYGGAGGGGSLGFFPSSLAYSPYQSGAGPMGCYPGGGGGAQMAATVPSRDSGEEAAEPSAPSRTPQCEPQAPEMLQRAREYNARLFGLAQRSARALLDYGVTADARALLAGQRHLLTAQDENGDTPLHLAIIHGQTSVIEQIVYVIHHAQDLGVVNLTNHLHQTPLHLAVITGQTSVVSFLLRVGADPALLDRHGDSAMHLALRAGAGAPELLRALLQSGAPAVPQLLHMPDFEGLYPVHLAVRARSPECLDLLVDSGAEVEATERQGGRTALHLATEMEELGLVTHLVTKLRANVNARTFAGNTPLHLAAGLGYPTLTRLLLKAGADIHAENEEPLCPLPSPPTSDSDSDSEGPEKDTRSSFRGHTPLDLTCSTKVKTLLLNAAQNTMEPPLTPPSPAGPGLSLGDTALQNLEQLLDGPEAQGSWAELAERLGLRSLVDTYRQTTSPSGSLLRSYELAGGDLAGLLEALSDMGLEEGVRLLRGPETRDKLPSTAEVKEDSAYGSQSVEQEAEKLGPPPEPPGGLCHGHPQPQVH
Chain of Nuclear factor NF-kappa-B complex (Homo sapiens) (Q04206 whole entry, looked up): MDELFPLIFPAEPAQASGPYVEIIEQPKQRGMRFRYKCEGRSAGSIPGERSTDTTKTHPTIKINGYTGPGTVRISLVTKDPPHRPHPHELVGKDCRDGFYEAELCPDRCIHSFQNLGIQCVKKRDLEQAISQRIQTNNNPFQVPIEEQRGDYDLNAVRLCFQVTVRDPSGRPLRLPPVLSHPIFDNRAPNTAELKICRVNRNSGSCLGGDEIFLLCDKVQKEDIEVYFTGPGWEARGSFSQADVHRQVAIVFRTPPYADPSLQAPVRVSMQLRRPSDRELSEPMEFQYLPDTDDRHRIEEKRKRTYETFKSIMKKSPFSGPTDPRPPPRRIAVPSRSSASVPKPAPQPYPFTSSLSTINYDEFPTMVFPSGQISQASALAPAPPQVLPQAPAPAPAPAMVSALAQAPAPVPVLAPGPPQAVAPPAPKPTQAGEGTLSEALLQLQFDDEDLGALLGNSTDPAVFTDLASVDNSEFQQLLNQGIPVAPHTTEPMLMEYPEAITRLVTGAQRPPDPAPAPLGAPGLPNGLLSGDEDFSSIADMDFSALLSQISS

COc1ccc(OC)c(NC(=O)c2sc(=S)n(-c3ccc(C(F)(F)F)cc3)c2NC(=O)CCl)c1
Activity [1]: 35% | inhibition [2]: Active | half-life [3]: 4.6 h | bioavailability [4]: 110% | Activity [5]: 25.7% | Cmax [6]: 336 ng/mL | Activity [7]: 2.65% | bioavailability [8]: 72% | Activity [9]: 1.04% | Activity [10]: 0.011% | Activity [11]: 0.048% | AUC(0-t) [12]: 732 ng·h/mL | AUC(0-t) [13]: 11200 ng·h/mL | Activity [14]: 1.6% | viability at 2 µM [15]: 85.8% | Activity [16]: 1.87% | Activity [17]: 6.78% | Activity [18]: 1.94% | Activity [19]: Non-Toxic | Activity [20]: 57.8% | half-life [21]: 4.5 h | GI50 [22]: 10.7 µM | viability at 10 µM [23]: 6.11% | Activity [24]: 0.688% | viability at 10 µM [25]: 95.5% | Activity [26]: Non-Toxic | Tmax [27]: 0.35 h | viability at 5 µM [28]: 97.4%
